# Target: T1, OR2T34 (Homo sapiens) (UniProt Q8NGX1)
# T1 sequence (whole entry): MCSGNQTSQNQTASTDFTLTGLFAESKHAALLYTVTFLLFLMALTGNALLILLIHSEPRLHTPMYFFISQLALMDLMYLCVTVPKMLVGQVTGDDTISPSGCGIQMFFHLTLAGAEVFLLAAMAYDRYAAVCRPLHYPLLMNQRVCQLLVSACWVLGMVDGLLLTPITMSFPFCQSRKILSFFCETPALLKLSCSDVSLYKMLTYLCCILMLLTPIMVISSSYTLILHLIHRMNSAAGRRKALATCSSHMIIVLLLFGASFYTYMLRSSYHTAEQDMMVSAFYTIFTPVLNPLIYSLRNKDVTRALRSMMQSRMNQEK
# Details: stereoisomer not certain
# Procedure, shortened: (§1)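 Assay methods differ from source to source, frequently being transient luciferase assays in mammalian cell lines. For each receptor–molecule pair, the label responsive (active) applies when the original authors judged the measured signal statistically different from baseline, and non-responsive (inactive) applies otherwise.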
row,Compound,odorant receptor agonist call
1,Cc1c([N+](=O)[O-])c(C)c([N+](=O)[O-])c(C(C)(C)C)c1[N+](=O)[O-],inactive
2,O=CC=Cc1ccccc1,active
3,C=CCOC(=O)Cc1ccccc1,inactive
4,O=Cc1ccccc1,inactive

# Target: T2, OR2T4 (Homo sapiens) (UniProt Q8NH00)
# T2 sequence (whole entry): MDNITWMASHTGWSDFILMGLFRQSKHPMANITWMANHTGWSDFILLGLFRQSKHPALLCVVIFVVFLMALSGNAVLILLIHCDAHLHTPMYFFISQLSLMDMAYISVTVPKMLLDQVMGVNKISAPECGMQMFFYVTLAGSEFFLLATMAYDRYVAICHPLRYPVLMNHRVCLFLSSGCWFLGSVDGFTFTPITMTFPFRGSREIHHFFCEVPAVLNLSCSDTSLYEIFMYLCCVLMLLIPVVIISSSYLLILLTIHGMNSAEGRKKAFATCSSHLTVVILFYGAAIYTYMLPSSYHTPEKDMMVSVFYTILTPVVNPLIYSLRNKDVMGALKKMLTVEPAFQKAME
# Details: stereoisomer not certain
# Procedure, shortened: as §1
row,Compound,odorant receptor agonist call
1,Cc1cccc(C)c1,inactive
2,Cc1c([N+](=O)[O-])c(C)c([N+](=O)[O-])c(C(C)(C)C)c1[N+](=O)[O-],inactive
3,C=CCOC(=O)Cc1ccccc1,inactive
4,COc1ccc(C=O)cc1,inactive

# Source: the M2OR odorant receptor database
